Results: article PMC2929396 (Chemistry & biology, 2010)
Where two headings read alike, the source gives them in different places. Blank lines part the entries; values can stand above or below the compound they belong to.

Key:
P. falciparum [1] = assay: P. falciparum replication assay; format: cell-based, Plasmodium falciparum; conditions: read-out: EC50Pot; standard 75 h replication assay, ring stage D10 parasites
Outline: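 D10 parasites were synchronized by 70% Percoll schizont harvest, a 1 h invasion window and sorbitol. Ring-stage cultures (~2% parasitemia, 0.5% hematocrit) were treated with compound for ~75 h, until DMSO controls reached schizonts. Infected versus uninfected RBCs were counted by FACS. EC50Pot was fitted to a dose response curve.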

HFF cells = assay: Cell toxicity, CellTiter-Glo; format: cell-based, human; conditions: ATP production after 24 h treatment of HFF cells with 0.01–100 µM compound
Outline: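 HFF cells were incubated 24 h with inhibitor (0.01–100 µM) or DMSO. Viability was read as ATP by CellTiter-Glo. EC50Tox was obtained by fitting the data to a dose response curve.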

[2] = tested on: NK65 P. berghei parasites; assay: P. berghei mouse model of malaria, parasitemia; format: in vivo, Balb/c mice; conditions: Figure S2
[3] = Compound toxicity and pharmacokinetics in mice; format: in vivo; conditions: Figure S2
FPs (FP2/3) = assay: Competition assay with activity-based probe 125I-DCG04, falcipain labeling; format: biochemical, Plasmodium falciparum; conditions: parasite lysates
Outline: (§1)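 Trophozoite or merozoite lysates, or intact schizonts, were used in acetate buffer (50 mM sodium acetate, 5 mM MgCl2, 5 mM DTT, pH 5.5). Lysates were preincubated 30 min with 10 µM inhibitor, then labeled 1 h. FY01 labeled DPAPs (fluorescent SDS-PAGE scan) and 125I-DCG04 labeled falcipains (autoradiography). Loss of band signal indicated inhibition, and IC50s came from quantified gel bands.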

P. falciparum [4] = assay: Replication assay after 1h treatment and washout; format: cell-based, Plasmodium falciparum; conditions: 1h treatment at different life cycle stages
Outline: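 Tightly synchronized parasites were exposed 1 h to inhibitor or DMSO at 1, 10, 18, 30, 38 or 46 h post-invasion. They were then washed 3× and cultured until progeny in DMSO controls reached schizonts (~80 h p.i.). Parasitemia was read by FACS from 3 independent measurements, reported as standard error.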

DPAP1 [5] = target: T1, DPAP1 (Plasmodium falciparum, UniProt Q8IIJ9); assay: DPAP1 specific fluorogenic assay; format: biochemical
T1 sequence (Q8IIJ9 370-599 limits assumed): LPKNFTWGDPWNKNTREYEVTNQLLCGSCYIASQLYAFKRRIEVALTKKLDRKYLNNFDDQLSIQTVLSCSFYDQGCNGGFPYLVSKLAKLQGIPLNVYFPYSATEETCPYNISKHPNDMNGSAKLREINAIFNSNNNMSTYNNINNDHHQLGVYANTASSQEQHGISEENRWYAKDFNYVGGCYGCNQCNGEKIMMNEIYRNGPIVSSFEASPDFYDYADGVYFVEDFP
T1 sequence (Q8IIJ9 28-209 limits assumed): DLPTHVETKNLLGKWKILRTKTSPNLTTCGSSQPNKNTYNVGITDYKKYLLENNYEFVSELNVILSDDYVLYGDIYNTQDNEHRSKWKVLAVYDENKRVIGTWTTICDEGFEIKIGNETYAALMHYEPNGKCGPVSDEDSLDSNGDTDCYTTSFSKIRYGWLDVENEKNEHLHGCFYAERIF
T1 sequence (Q8IIJ9 600-700 limits assumed): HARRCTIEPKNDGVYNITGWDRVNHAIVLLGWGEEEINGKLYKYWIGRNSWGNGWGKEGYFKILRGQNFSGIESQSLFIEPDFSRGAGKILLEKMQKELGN
Outline: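 DPAP1 activity was assayed at 25 °C in pH 5.5 acetate buffer with 1% parasite lysate and 10 µM (Pro-Arg)2-Rho. Turnover was read for 5 min (ex 492/em 523 nm). Lysates were pretreated with inhibitor for set times (0.1–2 h). IC50 came from dose response fits. For ki, v/v0 relative to DMSO was fitted to a simple irreversible inhibitor model.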

DPAP3 = assay: Competition assay with activity-based probe FY01, DPAP3 labeling; format: biochemical, Plasmodium falciparum; conditions: parasite lysates
Outline: as §1

DPAP1 [6] = target: T1, DPAP1; format: biochemical
Outline: as §1

P. falciparum [7] = assay: Phenotypic effects in Geimsa-stained thin blood smears; format: cell-based, Plasmodium falciparum; conditions: schizonts treated 24 h
Outline: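 Synchronous schizont-stage cultures were exposed to inhibitor for 24 h across increasing concentrations. Morphology was assessed on Giemsa-stained thin blood smears.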

[8] = Stability after overnight incubation in mouse serum; format: in vitro ADME; conditions: 37 °C
Outline: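 Inhibitor was incubated overnight at 37 °C in mouse serum. Remaining potency was tested as the ability to block FY01 labeling of DPAP1 in parasite lysates, run before and after serum exposure.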

[9] = ref personal communication, David Percival, Merck; cited from earlier work

EC50 (P. falciparum [1]): 220 nM
SMILES: CCCCC(C(=O)COc1c(F)c(F)cc(F)c1F)n1cc(C2(N)CCNCC2)nn1 (stereo not shown) [ML4162]
EC50Tox (HFF cells): 68000 (4000) nM

SMILES: CCC[C@H](N)C(=O)N[C@H](/C=C/S(=O)(=O)c1ccccc1)CCc1ccccc1 [JCP-410]
effect in vivo [2]: no effect
PK properties [3]: poor

EC50 (P. falciparum [1]): 45000 nM
SMILES: CCCCC(C(=O)COc1c(F)c(F)cc(F)c1F)n1cc(C2(N)CCN(C(N)=O)CC2)nn1 (stereo not shown) [ML4154]
EC50Tox (HFF cells): 30000 (5000) nM

SMILES: CCCCC(C(=O)COC(=O)c1c(C)cccc1C)n1cc(C2(N)CCCCC2)nn1 (stereo not shown) [ML4091]
EC50 (P. falciparum [1]): 6000 nM
EC50Tox (HFF cells): 12000 (3000) nM

EC50 (P. falciparum [1]): > 100000 nM
SMILES: CCCCC(C(=O)COc1c(F)c(F)cc(F)c1F)n1cc(C2(N)CCN(C(C)=O)CC2)nn1 (stereo not shown) [ML4163]
EC50Tox (HFF cells): > 100000 nM

IC50 (DPAP1 [5]; read-out: IC50DPAP1,1h, 1h, lysates): 6.4 nM
IC50 (DPAP1 [5]; read-out: IC50DPAP1,2h, 2h treatment of parasite lysates): 2 nM
second order rate constant of inhibition (ki) (DPAP1 [5]; trophozoite lysates incubated with inhibitor 0.1–2h): 35000 ± 3000 M⁻¹ s⁻¹
EC50 (P. falciparum [1]): 2.8 nM
block of DPAP1 labeling by ABP (DPAP1 [6]; lysates, 30 min with 10 µM inhibitor then 1h FY01): efficiently blocked labeling
selectivity towards DPAP1 over DPAP3 and the FPs (DPAP1 [6]; other papain fold cysteine proteases of P. falciparum): at least 1000 fold
ability to inhibit DPAP1 after incubation in mouse serum [8]: lost virtually all of their activity
SMILES: C[C@H](N)C(=O)N[C@@H](Cc1ccc(I)cc1)C(=O)C=[N+]=[N-] [Ala-4(I)Phe-DMK]
inhibition of FPs (ABP labeling) (FPs (FP2/3)): but not FPs or DPAP3
sensitivity at trophozoite stage relative to other stages (P. falciparum [4]): 10 times
inhibition of DPAP3 (ABP labeling) (DPAP3): but not FPs or DPAP3
concentration inducing schizont arrest and a FV defect (P. falciparum [7]): ≥ 1 µM
pharmacokinetic (PK) properties [9]: very poor
